Measured values as given in ChEMBL document CHEMBL1127325, “Potent gastrin-releasing peptide (GRP) antagonists derived from GRP (19-27) with a C-terminal DPro psi [CH2NH]Phe-NH2 and N-terminal aromatic residues” (J Med Chem, 1994).
pIC50: −log10 of the molar value. Each block holds one molecule with its values, some of them ahead of it. Activity calls are given as the source filed them. The calls are words filed in the database; no cut-off is given here. Where a SMILES comes first, the peptide text is derived from it. [ ]: non-standard residue; d: D form. The star is where a group is joined. ProΨ(CH2NH)PheNH2 = NC(=O)[C@H](Cc1ccccc1)NC[C@@H]1CCCN1*; dProψ(CH2NH)PheNH2 = NC(=O)[C@H](Cc1ccccc1)NC[C@H]1CCCN1*; Propanoyl(3-(4-MeO-Ph)) = COc1ccc(CCC(=O)*)cc1; Desaminotyrosyl = O=C(CCc1ccc(O)cc1)*; Hydrocinnamoyl = O=C(CCc1ccccc1)*; X8 = COc1cc(CCC(=O)*)cc(OC)c1OC; X5 = C[C@@H](C(=O)*)c1ccccc1; X6 = C[C@H](C(=O)*)c1ccccc1; X7 = CC(C)(CC(=O)*)c1ccccc1; X1 = CC(C)(C(=O)*)c1ccccc1; Sar = CNCC(=O)O

Key:
[1] = molecular target: Gastrin-releasing peptide receptor (Mus musculus) (UniProt P21729); assay: Inhibition of 6 nM bombesin induced [3H]thymidine incorporation measured in swiss 3T3 cells using a mitogenicity assay; type: functional, cell-based
Chain of Gastrin-releasing peptide receptor (Mus musculus) (P21729 whole entry): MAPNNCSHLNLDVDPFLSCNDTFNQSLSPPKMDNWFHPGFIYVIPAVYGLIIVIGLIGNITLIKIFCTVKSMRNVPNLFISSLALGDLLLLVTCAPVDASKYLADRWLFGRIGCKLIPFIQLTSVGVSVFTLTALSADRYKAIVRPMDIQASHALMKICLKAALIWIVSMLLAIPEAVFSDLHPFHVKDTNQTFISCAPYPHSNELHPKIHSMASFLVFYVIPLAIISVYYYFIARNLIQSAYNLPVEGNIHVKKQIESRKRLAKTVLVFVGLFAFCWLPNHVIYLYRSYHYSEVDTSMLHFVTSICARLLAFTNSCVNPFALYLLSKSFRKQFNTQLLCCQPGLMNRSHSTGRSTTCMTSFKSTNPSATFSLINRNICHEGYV
Method in brief: (§1)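 Density-arrested quiescent Swiss 3T3 monolayers treated in triplicate with test peptide (generally log dilutions) plus 6 nM bombesin for 18 h, then pulsed 2 h with 0.5 µCi [3H]thymidine per well. Cells washed with cold PBS, fixed in methanol/acetic acid, solubilized, scintillation counted. IC50 ± SEM over replicate trials; na means no activity at 10^-4 M.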

[2] = molecular target: T1, Gastrin-releasing peptide receptor (Mus musculus, UniProt P21729); assay: Ability of peptide to inhibit binding of 10 pM [125I]gastrin releasing peptide to S-3T3 cell membrane.; type: cell-based
T1 sequence (P21729 whole entry): as above
Method in brief: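 Swiss 3T3 membranes (10 µg protein) incubated in triplicate with 10 pM [125I]GRP(1-27) in HEPES-KOH pH 6.8 (20 mM) with EGTA, MgCl2, BSA and protease inhibitors, 60 min at 37 °C with shaking. Terminated by filtration through PEI-pretreated GF/B filters, gamma counted. Nonspecific binding taken with 10 nM unlabeled GRP(1-27). IC50 for half-maximal inhibition of specific binding by Hill plot analysis.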

[3] = molecular target: T1, Gastrin-releasing peptide receptor; assay: The ability of the peptide to inhibit the binding of 50 pM [125I]gastrin releasing peptide to intact S-3T3 cells; type: cell-based
Method in brief: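 Serially diluted peptides overlaid in triplicate on quiescent Swiss 3T3 monolayers (about 10^5 cells) with 50 pM [125I]GRP in maintenance medium, 30 min at 37 °C. Monolayers washed three times with chilled medium, solubilized, radioactivity counted. IC50 values reported.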

[4] = tested on: NIH3T3; assay: The ability of the peptide to inhibit the binding of 50 pM [125I]gastrin releasing peptide to intact S-3T3 cells was measured; type: cell-based; conditions: Mus musculus
Method in brief: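 Quiescent, density-arrested Swiss 3T3 monolayers (about 10^5 cells) in maintenance medium. Serially diluted peptides were added in triplicate with [125I]GRP and incubated 37 °C, 30 min. Monolayers were washed three times with chilled medium, solubilized with detergent and counted. IC50 reported ± SEM.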

[5] = The ability of the peptide to inhibit the binding of 10 pM [125I]gastrin releasing peptide to S-3T3 cell membrane was measured; conditions: Mus musculus
[6] = tested on: NIH3T3; assay: Ability of the peptide to inhibit 6 nM bombesin induced [3H]thymidine incorporation was measured in swiss 3T3 cells using mitogenicity assay; na=Not active; type: functional, cell-based; conditions: Mus musculus; method in brief: as §1

Activity [1]: 0.2 nM | pIC50 [2]: 10.31 | pIC50 [3]: 10.52
Compound: CC(C)[C@H](NC(=O)[C@H](C)NC(=O)[C@H](Cc1c[nH]c2ccccc12)NC(=O)[C@H](Cc1c[nH]cn1)NC(=O)C1C[C@@H]1c1ccccc1)C(=O)N[C@H](C)C(=O)N[C@@H](Cc1c[nH]cn1)C(=O)N1CCC[C@@H]1CN[C@@H](Cc1ccccc1)C(N)=O (stereo partly drawn)

Activity [1]: 0.34 nM | pIC50 [2]: 9.74 | pIC50 [3]: 11.52
Compound: CC(C)[C@H](NC(=O)[C@H](C)NC(=O)[C@H](Cc1c[nH]c2ccccc12)NC(=O)[C@H](Cc1c[nH]cn1)NC(=O)C(C)(C)c1ccccc1)C(=O)N[C@H](C)C(=O)N[C@@H](Cc1c[nH]cn1)C(=O)N1CCC[C@@H]1CN[C@@H](Cc1ccccc1)C(N)=O (X1-HWAV[dA]H-{dProψ(CH2NH)PheNH2})

Activity [1]: 0.9 nM | pIC50 [2]: 9.02 | pIC50 [3]: 7.52
Compound: CC(C)[C@H](NC(=O)[C@H](C)NC(=O)[C@H](Cc1c[nH]c2ccccc12)NC(=O)[C@H](Cc1c[nH]cn1)NC(=O)[C@H](C)c1ccccc1)C(=O)N[C@H](C)C(=O)N[C@@H](Cc1c[nH]cn1)C(=O)N1CCC[C@@H]1CN[C@@H](Cc1ccccc1)C(N)=O (X5-HWAV[dA]H-{dProψ(CH2NH)PheNH2})

Activity [1]: 7e-08 | pIC50 [2]: 8.89 | pIC50 [3]: 9.00
Compound: CC(C)[C@H](NC(=O)[C@H](C)NC(=O)[C@H](Cc1c[nH]c2ccccc12)NC(=O)[C@H](Cc1c[nH]cn1)NC(=O)[C@@H](C)c1ccccc1)C(=O)N[C@H](C)C(=O)N[C@@H](Cc1c[nH]cn1)C(=O)N1CCC[C@@H]1CN[C@@H](Cc1ccccc1)C(N)=O (X6-HWAV[dA]H-{dProψ(CH2NH)PheNH2})

Activity [1]: 18 nM | pIC50 [2]: 8.92 | pIC50 [3]: 8.00
Compound: CC(C)[C@H](NC(=O)[C@H](C)NC(=O)[C@H](Cc1c[nH]c2ccccc12)NC(=O)[C@H](Cc1c[nH]cn1)NC(=O)CC(C)(C)c1ccccc1)C(=O)N[C@H](C)C(=O)N[C@@H](Cc1c[nH]cn1)C(=O)N1CCC[C@@H]1CN[C@@H](Cc1ccccc1)C(N)=O (X7-HWAV[dA]H-{dProψ(CH2NH)PheNH2})

Activity [1]: 1 nM | pIC50 [2]: 9.66 | pIC50 [3]: 12.00
Compound: CC(NC(=O)[C@H](Cc1c[nH]c2ccccc12)NC(=O)[C@H](Cc1c[nH]cn1)NC(=O)CCc1ccccc1)C(=O)N[C@H](C(=O)NC(C)C(=O)N[C@@H](Cc1c[nH]cn1)C(=O)N1CCC[C@H]1CN[C@@H](Cc1ccccc1)C(N)=O)C(C)C (stereo in doubt)

The next lines start with the molecule.

Compound: CC(C)[C@H](NC(=O)[C@H](C)NC(=O)[C@H](Cc1c[nH]c2ccccc12)NC(=O)[C@H](Cc1c[nH]cn1)NC(=O)Cc1ccccc1N)C(=O)N[C@H](C)C(=O)N[C@@H](Cc1c[nH]cn1)C(=O)N1CCC[C@@H]1CN[C@@H](Cc1ccccc1)C(N)=O
Activity [1]: 13 nM | pIC50 [2]: 8.70 | pIC50 [3]: 10.00

Compound: CC(C)[C@H](NC(=O)[C@H](C)NC(=O)[C@H](Cc1c[nH]c2ccccc12)NC(=O)[C@H](Cc1cnc[nH]1)NC(=O)CCc1ccc(O)cc1)C(=O)N[C@H](C)C(=O)N[C@@H](Cc1cnc[nH]1)C(=O)N1CCC[C@@H]1CN[C@@H](Cc1ccccc1)C(N)=O (Desaminotyrosyl-HWAV[dA]H-{dProψ(CH2NH)PheNH2})
pIC50 [2]: 9.64 | pIC50 [3]: 10.30

Compound: CC(C)[C@H](NC(=O)[C@H](C)NC(=O)[C@H](Cc1c[nH]c2ccccc12)NC(=O)[C@H](Cc1cnc[nH]1)NC(=O)CCc1ccccc1)C(=O)N(C)CC(=O)N[C@@H](Cc1cnc[nH]1)C(=O)N1CCC[C@H]1CN[C@@H](Cc1ccccc1)C(N)=O (Hydrocinnamoyl-HWAV[Sar]H-{ProΨ(CH2NH)PheNH2})
pIC50 [2]: 7.68 | pIC50 [3]: 10.00

Compound: COc1cc(CCC(=O)N[C@@H](Cc2c[nH]cn2)C(=O)N[C@@H](Cc2c[nH]c3ccccc23)C(=O)N[C@@H](C)C(=O)N[C@H](C(=O)N[C@H](C)C(=O)N[C@@H](Cc2c[nH]cn2)C(=O)N2CCC[C@@H]2CN[C@@H](Cc2ccccc2)C(N)=O)C(C)C)cc(OC)c1OC (X8-HWAV[dA]H-{dProψ(CH2NH)PheNH2})
pIC50 [4]: 12.00 | pIC50 [5]: 9.34 | Activity [1]: 0.3 nM

Compound: CC(NC(=O)[C@H](Cc1c[nH]c2ccccc12)NC(=O)[C@H](Cc1c[nH]cn1)NC(=O)CCc1ccccc1)C(=O)N[C@H](C(=O)NC(C)C(=O)N[C@@H](Cc1c[nH]cn1)C(=O)N1CCC[C@H]1C(O)CC(=O)N[C@@H](Cc1ccccc1)C(N)=O)C(C)C (stereo in doubt)
Activity [1]: 26 nM | pIC50 [2]: 7.51 | pIC50 [3]: 7.30

Compound: CC(NC(=O)[C@H](Cc1c[nH]c2ccccc12)NC(=O)[C@H](Cc1cccs1)NC(=O)CCc1ccccc1)C(=O)N[C@H](C(=O)NC(C)C(=O)N[C@@H](Cc1c[nH]cn1)C(=O)N1CCC[C@H]1CN[C@@H](Cc1ccccc1)C(N)=O)C(C)C (stereo in doubt)
Activity [1]: 50 nM | pIC50 [2]: 7.25 | pIC50 [3]: 8.00

Compound: CC(NC(=O)[C@H](Cc1c[nH]c2ccccc12)NC(=O)[C@H](Cc1c[nH]cn1)NC(=O)CCc1ccccc1)C(=O)N[C@H](C(=O)NC(C)C(=O)N[C@@H](Cc1c[nH]cn1)C(=O)N1CCC[C@@H]1C(O)CC(=O)N[C@@H](Cc1ccccc1)C(N)=O)C(C)C (stereo in doubt)
pIC50 [2]: 6.85 | Activity [6]: inactive | pIC50 [3]: 7.22

Compound: CC(C)CC(NC(=O)[C@H](Cc1c[nH]cn1)NC(=O)C(C)NC(=O)[C@@H](NC(=O)C(C)NC(=O)[C@H](Cc1c[nH]c2ccccc12)NC(=O)[C@H](Cc1c[nH]cn1)NC(=O)CCc1ccccc1)C(C)C)C(O)CC(=O)N[C@@H](Cc1ccccc1)C(N)=O (stereo in doubt)
Activity [1]: 6 nM | pIC50 [2]: 7.14 | pIC50 [3]: 10.00

Compound: COc1ccc(CCC(=O)N[C@@H](Cc2c[nH]cn2)C(=O)N[C@@H](Cc2c[nH]c3ccccc23)C(=O)N[C@@H](C)C(=O)N[C@H](C(=O)N[C@H](C)C(=O)N[C@@H](Cc2c[nH]cn2)C(=O)N2CCC[C@@H]2CN[C@@H](Cc2ccccc2)C(N)=O)C(C)C)cc1 ({Propanoyl(3-(4-MeO-Ph))}-HWAV[dA]H-{dProψ(CH2NH)PheNH2})
pIC50 [4]: 8.00 | pIC50 [5]: 9.33 | Activity [1]: 0.3 nM
